D1 allo mod – allosteric modulators of human D1 dopamine receptor | P21728 | HEK293 D1, CRE-luciferase, dopamine EC30 potentiation; actives deviate in either direction | B-score at 10 µM | 58,000 compounds, 5.9% hits;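 active means luminescence count or its row- and column-corrected plate score outside the 99.7% band of the plate's sample wells, on either side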
M1 agonist – M1 muscarinic receptor agonism; AID 626; B-score at 10 µM; CHO-M1 cells, Fluo-4 calcium fluorescence, agonist mode; stronger effect = higher value; 64,000 compounds, 3% hits;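 active means fluorescence rise, raw or as B-score row- and column-corrected plate score, outside the 99.7% band of its plate's samples, either direction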
M1 antag – antagonists of rat M1 muscarinic receptor; 64,000 compounds, 3.4% hits; CHO-M1 cells, Fluo-4 calcium, ACh EC80 antagonist mode; stronger effect = lower value; AID 628; P08482; B-score at 10 µM;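 active means calcium fluorescence response, raw or row-and-column corrected B-score, differing from the plate sample mean either way at a set confidence level, mostly lower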
Target sequence (P08482 whole entry, looked up): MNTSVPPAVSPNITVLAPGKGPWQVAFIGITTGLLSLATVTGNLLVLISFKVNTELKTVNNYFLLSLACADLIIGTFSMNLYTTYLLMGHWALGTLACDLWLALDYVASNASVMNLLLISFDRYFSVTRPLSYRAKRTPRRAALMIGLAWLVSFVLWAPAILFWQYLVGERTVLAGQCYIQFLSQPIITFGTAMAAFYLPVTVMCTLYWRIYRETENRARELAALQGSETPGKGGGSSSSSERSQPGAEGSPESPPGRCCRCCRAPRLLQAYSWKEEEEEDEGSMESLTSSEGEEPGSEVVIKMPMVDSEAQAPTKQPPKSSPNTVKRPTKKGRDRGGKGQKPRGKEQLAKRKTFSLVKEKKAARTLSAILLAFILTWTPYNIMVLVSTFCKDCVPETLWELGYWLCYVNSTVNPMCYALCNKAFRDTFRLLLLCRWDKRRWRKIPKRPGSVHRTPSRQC
SF-1 act – SF-1 (human) activation. Q13285. activation, % at 10 µM. 65,000 compounds, 1.9% hits. CHO-K1 Gal4-SF-1 LBD luciferase reporter; % increase over DMSO SF-1-specific signal;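 active means activation above the mean activation of all tested compounds plus 3 SD, cut at about 50% in these data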
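System: CHO-K1 cells with Gal4–hSF-1 LBD chimera plus Gal4-driven luciferase; quantity: 4,000 CHO-K1 cells per well; compound: one dose, 10 µM compound, 1% DMSO; times: 20 h compound treatment, 37 °C; measured by: SteadyLite luciferase luminescence; read-out: percent activation versus DMSO; benchmarks: DMSO and mock-transfected background; replicates: one test per compound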
Htt clearance – mutant huntingtin protein clearance; HeLa Exon1htt(103Q)mCFP, aggregate imaging; zero = plate's median compound well; inhibition, % at 1.5 µM; AID 853; 47,000 compounds, 0.42% hits;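 active means inhibition of aggregate fluorescence above about 70%, also judged a hit by eye on the cell image, limit read from the data, passing the limit was not always enough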;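 further: cells exposed to compound for three days before fixation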
RORA act – activates the human nuclear receptor RORA; P35398; CHO-K1 Gal4-RORA LBD luciferase reporter, luminescence; percent increase over mock-subtracted basal signal; activation, % at 10 µM; 65,000 compounds, 1.5% hits; AID 560;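 active means activation above the mean of all tested compounds plus 3 SD, cut at about 49% in these data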;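 further: 0% = DMSO-treated RORA cells and 100% = added signal equal to DMSO minus mock-transfected cells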
M1 antag confirm – confirmation of rat M1 muscarinic receptor antagonists. shares compounds with M1 antag. CHO-M1 cells, Fluo-4 calcium, ACh EC80 antagonism; stronger effect = lower value. calcium response (max-min fluorescence) at 10 µM. 1,700 compounds, 43% hits. AID 677;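 active means calcium response below the same-plate mean of wells given acetylcholine alone at its 80%-effect dose, minus 3 SD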;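 further: raw fluorescence intensity difference in arbitrary instrument units and not normalized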
mGluR4 antag – selectivity test for M1 antagonists: human mGluR4 receptor; shares compounds with M1 antag; CHO-mGluR4 calcium flux, Fluo-4 fluorescence, glutamate EC80; stronger effect = lower value; fluorescence response (max-min) at 10 µM; 1,700 compounds, 0.9% hits; AID 678;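 active means fluorescence response below the plate's average for near-maximal glutamate wells, less 3 SD of those wells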;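 further: raw unnormalized fluorescence span taken in the window right after glutamate addition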
Active calls of the source: *; . = no result shown. Most compounds without a hit are left out; they make up all but 11% or so of the library.

SMILES	D1 allo mod	M1 agonist	M1 antag	SF-1 act	Htt clearance	RORA act	M1 antag confirm	mGluR4 antag
O=c1c2cc(Cl)ccc2nc2ccc(N3CCCC3)nn12	-0.38	-0.58	0.13	-1	.	20	.	.
O=C1c2ccccc2C(Nc2ccc(F)c(Cl)c2)N1Cc1ccco1 (configuration not stated)	3.4	-0.59	-0.58	0	-158	8	.	.
O=C(Nc1ccc(S(=O)(=O)Nc2nccs2)cc1)C1CCCCC1	.	0.72	-13*	7	.	-4	682	209
CCN=C(Nc1ccc2c(c1)OCO2)SC1CC(=O)N(c2ccc(OC)cc2)C1=O (configuration not stated)	.	.	.	.	-45	.	.	.
CC(C)OC(=O)CSc1nnc(-c2ccc(O)cc2)n1Cc1ccccc1	0.22	0.0028	-3.3*	12	.	-9	648	237
O=C(CN1CCCC1)Nc1ccc(Oc2ccc(NC(=O)CN3CCCC3)cc2)cc1	0.4	1.6	0.31	3	-18	11	.	.
Cc1ccc(Cn2c(=N)c(C(=O)NCc3ccco3)cc3c(=O)n4ccccc4nc32)cc1	-1.3	-1.2	-2.3	1	.	2	.	.
C=CCOC(=O)Nc1ccc(Cl)cc1NC(=O)OCC=C	-0.64	2.1	-3.8*	1	48	20	674	272
CCOc1ccccc1-c1cc(-c2ccc(OC)cc2)nc2c1c(=O)n(C)c(=O)n2C	-2.1	-1.3	0.11	9	.	2	.	.
COc1ccc2cc3cc(C(=O)NCCN4CCN(Cc5ccccc5)CC4)oc3nc2c1	-0.056	1	-2.2*	23	-85	25	486*	254
CCCN1C2CCCC1CC(NC(=O)c1ccccc1OCC)C2 (configuration not stated)	-1.1	1	-3.8*	-1	43	5	461*	237
O=C(CCC(=O)OCCCC(F)(F)C(F)(F)F)NC1CCCCC1	-0.072	0.59	-8.2*	1	.	-16	636	233
O=C(NCCN1CCCCCC1)c1ccc(CS(=O)(=O)c2ccc(Br)cc2)o1	-0.063	-1.2	-3*	10	38	3	470*	240
Cc1ccc(NC(=O)CC2SC3=NCCCN3C2=O)c(C)c1 (configuration not stated)	0.011	1.6	-0.021	1	9	-7	.	.
COCCn1c(=N)c(C(=O)NCCc2ccccc2)cc2c(=O)n3cccc(C)c3nc21	-0.091	-0.082	-4.7*	-1	.	-8	194*	236
COc1ccc2nc(NC(=O)Cc3cccs3)sc2c1	.	.	.	.	37	.	.	.
Cc1nnc(SCC(=O)c2cc(C)n(-c3c(C)n(C)n(-c4ccccc4)c3=O)c2C)s1	-0.49	0.93	-1.5	16	.	5	.	.
Cc1cc(C(=O)COc2cccc(-n3cnnn3)c2)c(C)n1-c1ccccc1	0.2	1.2	-0.59	18	.	17	.	.
COc1c(C)cc(Br)cc1C(=O)Nc1ccc(N2CCN(S(C)(=O)=O)CC2)cc1	.	0.34	-1.9*	-6	-12	5	533	210
Cc1cc(N2CCN(C/C=C/c3ccccc3)CC2)n2ncnc2n1	-0.66	-0.32	-1.6*	-7	.	-17	525	231
CCOc1ccc(-c2noc(CCC(=O)O)n2)cc1	.	-0.66	-0.87*	-53	-319	-54	638	240
Cc1cc(C(=O)CSc2nncs2)c(C)n1-c1c(C)n(C)n(-c2ccccc2)c1=O	0.0048	-2.4	-9.1*	10	-47	-8	215*	195
Cc1ccc(S(=O)(=O)N2CCCC2C(=O)NC2=NCCS2)cc1 (configuration not stated)	-0.21	0.43	0.16	-4	48	27	.	.
Fc1ccc(CN2CCCCCCC2)cc1F	-0.26	0.54	-0.49	1	.	-7	.	.
Cc1ccc(Cn2c(SCCN3CCCCC3)nc3c2c(=O)n(C)c(=O)n3C)cc1	1.2	-2	-3.9*	-8	.	11	267*	247
SMILES	D1 allo mod	M1 agonist	M1 antag	SF-1 act	Htt clearance	RORA act	M1 antag confirm	mGluR4 antag
Cc1ccc(Cl)cc1N(CC(=O)N1CCCCCC1)S(C)(=O)=O	0.52	0.14	-2.9*	-25	62	3	616	241
O=C1CC(N2CCN(c3ccc(S(=O)(=O)N4CCOCC4)cc3)CC2)C(=O)N1Cc1ccccc1 (configuration not stated)	0.82	0.26	-3.4*	2	10	-17	607*	186
Cc1cccc2c(=O)oc(-c3ccc4c(c3)C(=O)N(CC3CCCO3)C4=O)nc12 (configuration not stated)	-0.16	0.01	0.35	-6	.	2	.	.
Cc1ccc(S(=O)(=O)N(CC(=O)N2CCC(C(N)=O)CC2)c2cccc(C(F)(F)F)c2)cc1	-0.95	-0.3	-7.3*	-4	.	-20	624	217
Cn1c(=O)c2c(nc(CN3CCC(C(N)=O)CC3)n2Cc2c(Cl)cccc2Cl)n(C)c1=O	-0.55	0.54	-4.1*	-1	-68	6	547	246
CCc1cc2c(=O)c(-c3cnn(-c4ccccc4)c3)coc2c(CN2CCOCC2)c1O	0.063	0.75	-4.2*	-9	-44	-16	528	193
CCN1CCN(CCCNC(=O)c2cc3cc4ccc(OC)cc4nc3o2)CC1	0.34	-0.068	-3.9*	7	-19	20	563	251
Cc1cccc(N(CC(=O)N2CCCC2)S(=O)(=O)c2ccccc2)c1	-0.72	1.6	0.53	8	.	-15	.	.
COc1ccc(C2(CN(C(C)=O)C(C)=O)CCCC2)cc1OC	0.39	-0.95	-14*	-3	.	6	546	197
CCOc1ccccc1N1CCN(CC(O)COc2ccc3c(C)cc(=O)oc3c2)CC1 (configuration not stated)	.	1.1	-1.5*	-11	.	1	455*	264
COc1cccc(-c2cc(C(=O)N3CC4(C)CC3CC(C)(C)C4)no2)c1 (configuration not stated)	-0.089	0.61	-0.5	-1	-20	25	.	.
Cc1ccc(C2C(C(=O)c3cc4ccccc4o3)=C(O)C(=O)N2CCCN(C)C)cc1 (configuration not stated)	0.24	-0.59	0.25	20	.	13	.	.
O=C(c1cc2nc3c(c(C(F)(F)F)n2n1)CCc1ccccc1-3)N1CCN2CCCC2C1 (configuration not stated)	0.91	-1.4	-3.1*	-10	.	-5	343*	197
O=C(NCCN1CCOCC1)c1ccc2c(c1)N(Cc1ccccc1F)C(=O)CS2	-0.033	0.2	-3.8*	8	.	0	172*	172
COc1cccc(-c2nnn(CC(C)=O)n2)c1	.	.	.	.	-26	.	.	.
O=C(Nc1cccc(C(=O)N2CCCCCC2)c1)c1ccco1	.	1.7	0.7	7	-8	5	.	.
O=S(=O)(NCCC1=CCCCC1)c1cccc(S(=O)(=O)N2CCOCC2)c1	-0.01	-0.65	-0.33	-6	8	-10	.	.
O=C1c2ccccc2C(=O)N1CCn1c(=O)oc2ccccc21	0.25	0.038	0.3	24	1	18	.	.
Cc1nc2sc(C(c3cccs3)N3CCC(C(N)=O)CC3)c(O)n2n1 (configuration not stated)	-1.5	0.046	0.095	6	.	-6	.	.

Source: PubChem
